Yeast lifespan up: yeast lifespan extension; S. cerevisiae growth with nicotinamide, OD615; deaD strain in restrictive glucose medium; inhibition of the nicotinamide effect, % at 10 µM; actives 0.68% (n = 130,000);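 active means inhibition above a set limit, placed 3 SD over the median of all compounds, cut at about 26% in these data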
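Assay system: DeaD-strain S. cerevisiae. Medium: CSMM-D glucose medium, restrictive. Reagent: nicotinamide, 1.5 mM, co-present with compound. Compound: 10 µM single point, 0.25% DMSO. Schedule: culture preincubation 4 h, compound exposure 48 h, both 30 °C. Detection: absorbance at 615 nm.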
WT yeast gro inh: growth inhibition of WT yeast, mitochondrial fusion screen; mitochondrial fusion phenotypic screen, WT strain; inhibition, % at 10 µM; actives 2.1% (n = 190,000); AID 1362; in the data active means inhibition above about 58%; tested in S. cerevisiae
BB579 growth dn: yeast BB579 growth reduction in restrictive medium. S. cerevisiae BB579 growth, OD615, 48 h. inhibition, % at 10 µM. actives 0.51% (n = 140,000). AID 804;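 active means inhibition above a set limit, 3 SD over the mean compound inhibition, cut at about 44% in these data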
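System: Saccharomyces cerevisiae DeaD strain BB579, replicative lifespan model yeast | Buffer or medium: Restrictive glucose-based CSMM-D medium | Times: 4 h preincubation and 48 h exposure at 30 °C | Detection: OD615 turbidity measurement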
Cl transport mod: modulators of human KCC2 chloride dependent transport | KCC2 cells, thallium flux FluoZin-2 fluorescence | Q9H2X9 | actives 2.2% (n = 190,000) | B-score of Tl+ flux slope (higher = more flux/activation; lower = inhibition) at 10 µM;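 active means thallium flux slope and its plate-corrected score both differing from the plate sample mean at a set confidence after two filtering rounds, in either direction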;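 further: slope of fluorescence scaled to starting intensity during 10 to 20 s after thallium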
RAM network inh: blocks the yeast RAM network | S. cerevisiae dse1pr::URA3 reporter, 5-FOA growth OD615, 2 d; analog-sensitive cbk1-as2 kinase mutant strain | inhibition, % at 50 µM | actives 1.8% (n = 190,000);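 active means inhibition above a set limit, 3 SD over mean compound inhibition, cut at about 8.4% in these data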;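 further: inhibition rescues growth on 5-FOA so higher OD means more RAM inhibition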
Hits are given with their value; – = inactive; · = no result shown. Compounds with a hit are over-represented: about 5.5% of the library has one in this group of screens.

SMILES	Yeast lifespan up	WT yeast gro inh	BB579 growth dn	Cl transport mod	RAM network inh
O=C(Nc1ccccc1C(=O)NC(Cc1ccccc1)C(=O)NC1CCCCCC1)c1ccccc1 (configuration not stated)	–	–	–	–	–
COc1ccc(-n2cc(C(=O)c3cc(Cl)ccc3O)cc(C#N)c2=O)cc1	·	–	·	–	–
CC1CC(C)CN(c2ncnc3c2cnn3-c2ccc(Cl)cc2)C1 (configuration not stated)	–	62	–	–	–
Cc1cc(Nc2nc(Cl)c(Cl)cc2Cl)n(-c2ccccc2)n1	–	65	–	–	–
CN(C)S(=O)(=O)c1cccc(NC(=S)N(CCC#N)Cc2cccnc2)c1	·	–	·	–	–
O=C(O)c1cc2nc(-c3ccccc3)cc(-c3ccccc3)n2n1	·	–	·	–	–
CCc1ccc2oc(-c3ccc(OC)cc3)cc(=Nc3cccc(C(=O)O)c3)c2c1	·	–	·	-7.2	–
Oc1ccccc1NCC(O)Cn1ccc2ccccc21 (configuration not stated)	–	–	50	–	–
O=S(=O)(c1ccccc1)c1ncc(C(F)(F)F)cc1O	·	–	·	–	–
Cc1ccc(S(=O)(=O)N(C)C)cc1NC(=O)c1cncc(Br)c1	–	–	–	–	–
Cc1ccc(NC(=O)CN(C)C(=O)c2cc3ccccc3o2)cc1	·	–	·	–	–
CC(C)OC(=O)c1c(NS(=O)(=O)c2ccccc2)sc2c1CCCC2	·	–	–	23	–
COc1ccc(C(=O)NCc2ccc3c(c2)CCO3)cc1	·	·	·	–	·
Cc1cccc2cc(-c3ccccc3)c(-c3ccccc3)c[n+]12	–	72	–	–	–
N=C(N)SCc1cn(-c2ccccc2)nc1-c1ccc(Br)cc1	·	85.5	·	–	–
CC1CCN(c2ncnc3c2cnn3Cc2ccc(Cl)cc2)CC1	–	63	–	·	–
CCCn1c(C)cc(C(=O)COc2ccc(C)nc2[N+](=O)[O-])c1C	–	–	–	–	–
CC(=O)N1N=C(c2ccc(C)o2)CC1c1cccc(F)c1 (configuration not stated)	·	–	·	·	–
Cc1cccc2sc(NC(=O)CCn3cccc3)nc12	·	–	·	–	–
Cc1cccc(OCCn2nc(C(=O)O)c3ccccc3c2=O)c1	–	–	–	–	–
COc1cccc(C(=O)OCC(=O)NCCc2ccccc2)c1OC	·	·	·	–	–
CC(C)C(=O)NC(c1ccccc1)c1cc([N+](=O)[O-])c2cccnc2c1O (configuration not stated)	–	–	74	–	–
COc1ccc(Nc2nc(-c3cccc([N+](=O)[O-])c3)nc3ccccc23)cc1	–	–	–	–	–
C=C(C)CNC(=S)Nc1cccc2cnccc12	–	–	–	–	–
Cc1ccc(NC(=O)COC(=O)c2cc(Cl)ccc2[N+](=O)[O-])c(C)c1	–	–	–	–	–
SMILES	Yeast lifespan up	WT yeast gro inh	BB579 growth dn	Cl transport mod	RAM network inh
CCOc1ccc(-n2cc(C(=O)Nc3cccc(Cl)c3)c3cc(OC)c(OC)cc3c2=O)cc1	–	–	–	–	8.9
COc1cc(OC)cc(-n2nnnc2SCC(=O)N2CCCc3ccccc32)c1	–	–	–	–	8.9
O=C1CSC(=NC2CCCCC2)N1	–	84	–	–	–
CN(C(=O)c1cnc(N2CCN(c3ncccn3)CC2)c2ccccc12)c1ccc(Cl)cc1	–	–	–	–	–
CCOC(=O)C1=C(C)N(c2ccc(C)cc2)C(=O)/C1=C\c1ccc(O)c(OC)c1	·	·	·	–	·
Cc1ccc(C(=O)NNC(=S)NC(=O)c2ccc(Cl)cc2Cl)cc1	31	–	–	59	–
O=C(Nc1ccccc1C(F)(F)F)c1ncn[nH]1	·	·	·	–	·
Cc1ccc(C)c(NC(=S)NCc2ccc3[nH]c4c(c3c2)CCCC4)c1	–	80	–	–	–
O=C(/C=C/c1ccccc1Cl)c1ccccc(=O)c1O	–	–	99	31	–
Cc1ccc2nc(N/N=C/c3ccccc3C#N)nc(-c3ccccc3)c2c1	–	–	–	·	–
CC(C)(C)SCCNC(=O)CN(c1ccccc1)S(=O)(=O)c1ccccc1	·	–	·	–	–
COc1ccc(/C=N/NC(=O)c2ccncc2)cc1Cn1nc([N+](=O)[O-])c(Br)c1C	·	–	·	–	–
O=C(COC(=O)c1ccccc1-c1ccccc1[N+](=O)[O-])c1ccccc1	·	–	–	–	–
CSc1cccc(NC(=O)CCCOc2ccc(Cl)cc2Cl)c1	–	–	–	–	11
O=c1c2c3c(sc2nc2n1CCC2)CCC3	–	61	–	–	–
O=C(Nc1ccc(Cl)cn1)C1CC1	·	–	·	–	–
CCCCCN(C(=O)NC(=O)Nc1ccccc1C)S(=O)(=O)c1ccccc1	–	–	–	–	–
